From ChEMBL document CHEMBL1129261, “De novo antimicrobial peptides with low mammalian cell toxicity” (1996)
Converted amounts (≈) assume the structure as drawn.

How the values were obtained:
Staphylococcus aureus = test: Compound was evaluated for antibacterial activity against Staphylococcus aureus; assay type: functional
In short: (§1)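 Broth microdilution MIC against E. coli ATCC 25922, P. aeruginosa ATCC 27853, S. aureus ATCC 25723. Cultures grown to midlog phase in nutrient broth, standardized to 0.5 McFarland, diluted to 5 × 10^4 cells per well. Equal volume of peptide added, 1:2 serial dilutions giving 256-2 µg/mL in medium. MIC is the lowest concentration with no turbidity […]. Median of three to seven tests.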

Homo sapiens = species: Homo sapiens; test: Compound was measured for sublethal concentrations (uM) in Human erythrocytes; assay type: functional
In short: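 Human erythrocytes (1 × 10^5 per well) incubated at 37 °C for 30 min with peptide. Peptide was dissolved in serum-free MEM and diluted 2-fold serially. Sublethal concentration is the highest dilution […]. A "greater than" entry means slight hemolysis at the highest concentration tested.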

Mus musculus = species: Mus musculus; test: (§2) Compound was tested for sublethal concentrations in 3T3 mouse fibroblast lysis.; assay type: functional
In short: (§3)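 Mouse 3T3 fibroblast monolayers, 1 day old (about 1 × 10^4 cells/well), in MEM. Peptide applied as 2-fold serial dilutions in MEM, 30 min at 37 °C alongside untreated controls. Cells then stained with 0.2% trypan blue and viewed by light microscopy. Sublethal dose is the highest dilution in which only 1-10 adherent cells stay unstained.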

Pseudomonas aeruginosa = test: Compound was evaluated for antibacterial activity against Pseudomonas aeruginosa; assay type: functional; in short: as §1
Escherichia coli = test: Compound was evaluated for antibacterial activity against Escherichia coli; assay type: functional; in short: as §1
NIH3T3 = test: as §2; assay type: functional, cell-based; in short: as §3

Row | Compound | MIC (Staphylococcus aureus) [µM] | Concentration (Homo sapiens) [µM] | Concentration (Mus musculus) [µM] | MIC (Pseudomonas aeruginosa) [µM] | MIC (Escherichia coli) [µM] | Concentration (NIH3T3) [µM]
1 | CC(C)C[C@H](NC(=O)[C@H](CCCCN)NC(=O)[C@H](CCCCN)NC(=O)[C@H](C)NC(=O)[C@H](CC(C)C)NC(=O)[C@H](CCCCN)NC(=O)[C@H](C)NC(=O)[C@H](CC(C)C)NC(=O)[C@H](CCCCN)NC(=O)[C@H](CCCCN)NC(=O)[C@H](C)NC(=O)[C@H](CC(C)C)NC(=O)[C@H](CCCCN)NC(=O)[C@H](C)NC(=O)[C@H](CC(C)C)NC(=O)[C@H](CCCCN)NC(=O)[C@H](CCCCN)NC(=O)[C@H](C)NC(=O)[C@H](CC(C)C)NC(=O)[C@@H](N)CCCCN)C(=O)N[C@@H](C)C(=O)O | 4 (≈ 9.11 µg/mL) | > 250 | 11 | 4 (≈ 9.11 µg/mL) | 4 (≈ 9.11 µg/mL) | –
2 | CC(C)C[C@H](NC(=O)[C@H](C)NC(=O)[C@H](CCCCN)NC(=O)[C@H](CC(C)C)NC(=O)[C@H](C)NC(=O)[C@H](CCCCN)NC(=O)[C@H](CCCCN)NC(=O)[C@H](CC(C)C)NC(=O)[C@H](C)NC(=O)[C@H](CCCCN)NC(=O)[C@H](CC(C)C)NC(=O)[C@H](C)NC(=O)[C@H](CCCCN)NC(=O)[C@H](CCCCN)NC(=O)[C@H](CC(C)C)NC(=O)[C@H](C)NC(=O)[C@H](CCCCN)NC(=O)[C@H](CC(C)C)NC(=O)[C@H](C)NC(=O)[C@@H](N)CCCCN)C(=O)N[C@@H](CCCCN)C(=O)O | 8 (≈ 18.2 µg/mL) | – | – | 4 (≈ 9.11 µg/mL) | 4 (≈ 9.11 µg/mL) | 11
3 | CC(C)C[C@H](NC(=O)[C@H](CCCCN)NC(=O)[C@H](C)NC(=O)[C@H](CC(C)C)NC(=O)[C@H](CCCCN)NC(=O)[C@H](CCCCN)NC(=O)[C@H](C)NC(=O)[C@H](CC(C)C)NC(=O)[C@H](CCCCN)NC(=O)[C@H](C)NC(=O)[C@H](CC(C)C)NC(=O)[C@H](CCCCN)NC(=O)[C@H](CCCCN)NC(=O)[C@H](C)NC(=O)[C@H](CC(C)C)NC(=O)[C@H](CCCCN)NC(=O)[C@H](C)NC(=O)[C@H](CC(C)C)NC(=O)[C@@H](N)CCCCN)C(=O)N[C@@H](C)C(=O)N[C@@H](CCCCN)C(=O)O | 4 (≈ 9.11 µg/mL) | > 520 | 9 | 4 (≈ 9.11 µg/mL) | 4 (≈ 9.11 µg/mL) | –
4 | CC(C)C[C@H](NC(=O)[C@H](CCCCN)NC(=O)[C@H](C)NC(=O)[C@H](CC(C)C)NC(=O)[C@H](CCCCN)NC(=O)[C@H](CCCCN)NC(=O)[C@H](C)NC(=O)[C@H](CC(C)C)NC(=O)[C@H](CCCCN)NC(=O)[C@H](C)NC(=O)[C@H](CC(C)C)NC(=O)[C@@H](N)CCCCN)C(=O)N[C@@H](C)C(=O)N[C@@H](CCCCN)C(=O)O | 6 (≈ 9.14 µg/mL) | > 750 | > 517 | 6 (≈ 9.14 µg/mL) | 6 (≈ 9.14 µg/mL) | –
5 | CC[C@H](C)[C@H](NC(=O)CN)C(=O)NCC(=O)N[C@@H](C)C(=O)N[C@H](C(=O)N[C@@H](CC(C)C)C(=O)N[C@@H](CCCCN)C(=O)N[C@H](C(=O)N[C@@H](CC(C)C)C(=O)N[C@H](C(=O)N[C@H](C(=O)NCC(=O)N[C@@H](CC(C)C)C(=O)N1CCC[C@H]1C(=O)N[C@@H](C)C(=O)N[C@@H](CC(C)C)C(=O)N[C@H](C(=O)N[C@@H](CO)C(=O)N[C@@H](Cc1c[nH]c2ccccc12)C(=O)N[C@H](C(=O)N[C@@H](CCCCN)C(=O)N[C@@H](CCCNC(=N)N)C(=O)N[C@@H](CCCCN)C(=O)N[C@@H](CCCNC(=N)N)C(=O)N[C@@H](CCC(N)=O)C(=O)N[C@@H](CCC(N)=O)C(N)=O)[C@@H](C)CC)[C@@H](C)CC)[C@@H](C)O)[C@@H](C)O)C(C)C)C(C)C | – | 1 | 1 | – | – | –
6 | H-GIGKFLHSAKKFGKAFVGEIMNS-NH2 | 19 | > 460 | 60 | 5 | 10 | –
7 | H-KAAKKAAKAAKKAA-OH | > 256 | > 670 | > 525 | – | 47 | –
8 | H-KAAKKAAKAAKKAAKAAKKAA-OH | 8 | > 1630 | > 440 | – | 8 | –
9 | H-KLAKKLA-OH | > 100 | – | – | > 100 | > 100 | –
10 | H-KLAKKLAKLAKKLA-OH | 6 | > 750 | > 272 | 3 | 6 | –
11 | H-KLAKLAK-OH | > 95 | – | – | > 95 | > 95 | –
12 | H-KLGKKLGKLGKKLG-OH | 22 | > 780 | – | – | 22 | –
13 | H-KLGKKLGKLGKKLGKLGKKLG-OH | 4 | > 570 | > 393 | 4 | 4 | –
